H69AR inhibit = blocks growth of human H69AR lung tumor cells; H69AR lung tumor viability, ATP luminescence, 72 h; active compounds read low; viability, % at 10 µM; hit rate 6% among 85,000;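 active = viability at or below 40%; inactive = viability above 40%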;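 also: multidrug resistant small cell line overexpressing MRP-1 efflux transporter; 100% = mean luminescence of untreated control wells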
Lung fibro prol = blocks proliferation of human lung fibroblasts; viability, % at 10 µM; hit rate 1.1% among 85,000; LL 47 human lung fibroblast viability, ATP luminescence; active compounds read low;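 active = viability at or below 50% in the single dose screen; inactive = viability above 50%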;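 also: compound exposure lasted 72 h before the ATP readout; 100% = median luminescence of untreated cell-only wells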
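Signal: luminescent ATP detection, CellTiter-Glo; assay system: LL 47 human lung fibroblasts; input: 1,150 cells/well; incubation: overnight cell rest, 72 h compound treatment at 37 °C; measure: % viability versus median cells-only luminescence; medium: IMEM growth medium with 15% fetal bovine serum; dosing: compound addition at 0.1% DMSO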
HCT116 bCat-KO = beta-catenin-lacking colon tumor cell growth suppression. HCT116 beta-catenin knockout viability, CellTiter-Glo, 60 h; active compounds read low. viability, % at 10 µM. hit rate 1.5% among 140,000;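 active = viability at or under a set limit, the compound median less 4 SD, cut at about 6% in these data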;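 also: 0% = Hyamine 1622 control at 20 µM and 100% = untreated cell control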
HUVEC inhibit = inhibitors of human endothelial cell proliferation. HUVEC proliferation, CellTiter-Glo luminescence, 72 h; active compounds read low. viability, % at 10 µM (by protocol). hit rate 1.1% among 86,000. AID 648;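 active = viability at or below 30%; inactive = viability above 30%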;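 also: 100% = median luminescence of DMSO-only cell control wells on each plate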
HCT116 PTEN-null = PTEN-deleted cell growth suppression. HCT116 PTEN-null viability, CellTiter-Glo, 60 h; active compounds read low. viability, % at 10 µM. hit rate 1.2% among 140,000;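 active = viability at or below a set limit, 4 SD under the median of all tested compounds, cut at about 3.7% in these data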;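 also: PTEN knockout HCT116 line with beta catenin targeted HCT116 as companion control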
* = called active by the depositor; . = no result given. The sample as a whole holds a higher share of hits than the screen did.

SMILES	H69AR inhibit	Lung fibro prol	HCT116 bCat-KO	HUVEC inhibit	HCT116 PTEN-null
COc1cccc(C(=O)N/N=C(/CCC(=O)O)c2ccccc2)c1	.	.	107	.	103
Cc1ccc2nc(C(F)(F)F)c(C#N)c(N)c2c1	.	.	3.6*	.	4
Cc1ccc(-c2csc(N(C)C(=O)c3c(C)nn(-c4ccccc4)c3Cl)n2)cc1	.	.	71	.	67
COc1ccccc1-n1c(SCC(=O)Nc2ccc(F)cc2)nc2c(c1=O)SCC2	20*	96	90	89	101
NS(=O)(=O)c1ccc(NCc2cc(Cl)ccc2OCc2ccc(F)cc2)cc1	.	.	77	.	65
C(=C\c1ccccc1)/CSc1nnc(-c2ccccc2)n1Cc1ccco1	18*	47*	10	43	12
Cc1nc(-n2ncc(C#N)c2N)c2c3c(sc2n1)CCC3	80	96	84	66	2.0*
Cc1ccc(C(O)(c2ccccc2)c2ccccc2C(C)N(C)C)c(C)c1 (stereo not drawn)	.	.	3.5*	.	1.8*
COc1ccc(NC(=O)Cc2coc3ccc4ccccc4c23)cc1S(=O)(=O)N1CCOCC1	.	.	80	.	66
CCOC(=O)c1c(C)oc2c1c(C(c1cccnc1)N1CCN(C)CC1)c(O)c1ccccc12 (stereo not drawn)	2.1*	51	.	8.4*	.
COc1ccc(Cl)cc1Nc1nc(C)cc(C)c1C(N)=O	92	66	90	95	90
COc1ccc(-c2csc(NC(=O)c3ccc(S(=O)(=O)N4CCc5ccccc5C4)cc3)n2)cc1	.	.	63	.	57
COc1cc(NC(=O)c2cc(-c3cccc(O)c3)on2)cc(OC)c1OC	28*	92	93	66	88
O=[N+]([O-])c1cc(-c2nc3nc4ccccc4nc3n2CCc2ccccc2)cc([N+](=O)[O-])c1	.	.	65	.	76
CCCCOc1ccccc1NC(=O)C=C(C)C	98	95	102	100	95
O=C(Nc1cccc(Cl)c1)N1CCN2C(=O)c3ccccc3C12c1ccccc1 (stereo not drawn)	85	82	80	82	61
CCOC(=O)c1nnn(-c2nonc2-n2cccc2)c1CCl	1.5*	35*	85	3.3*	85
CC(C)SC1=NC(C)(C)C=C(/C=C/c2c(Cl)cccc2Cl)N1	40	84	14	54	14
O=C1OC(c2cccc([N+](=O)[O-])c2)C2(CCCC2)C(=O)C12CCCCC2 (stereo not drawn)	.	.	49	.	52
N#Cc1c(N2CCCC(O)C2)nc(N)c2c(N)nc3c(c12)CC(=O)N3C12CC3CC(CC(C3)C1)C2 (stereo not drawn)	3.3*	65	13	16*	18
O=C(/C=C/c1cn(CC(O)CN2CCCCCC2)c2ccccc12)c1cccs1 (stereo not drawn)	.	.	1.2*	.	1.9*
CC(=O)c1oc2ccccc2c1NC(=O)CCCN1C(=O)c2ccccc2C1=O	79	106	102	95	98
CCOC(=O)c1ccc(Nc2nc(C(=O)OCC)nc3ccccc23)cc1	38*	103	92	70	98
Cc1ccc(/C=C2\SC(N3CCN(C(c4ccccc4)c4ccccc4)CC3)=NC2=O)o1	.	.	70	.	54
COc1ccc(NC(=O)c2cnc(C)cn2)c2ncccc12	2.8*	49*	11	27*	11
SMILES	H69AR inhibit	Lung fibro prol	HCT116 bCat-KO	HUVEC inhibit	HCT116 PTEN-null
COc1cc(C(=O)OCC(=O)c2cc(C)n(C)c2C)cc(NC(=O)c2ccco2)c1OC	11*	84	87	27*	88
CCN(CC)S(=O)(=O)c1ccc(N/N=C/c2cc(OC)ccc2O)nc1	.	.	2.7*	.	5
O=C(Oc1ccc2c(c1)OCO2)c1cc2c(s1)CCC2	96	66	2.6*	55	2.1*
COc1ccc(N=C2NN=C(c3c(C)[nH]c4ccccc34)CS2)cc1	.	.	3.8*	.	5
O=C(Nc1ccccc1)c1ccsc1	.	.	95	.	99
O=C(Nc1ccc2oc(-c3ccccc3)nc2c1)c1ccccc1F	87	113	80	101	94
COCCOC(=O)c1c(C)nc(SCC(=O)Nc2ccc(C)cc2)c(C#N)c1-c1ccco1	53	88	95	77	89
Cc1ccc(S(=O)(=O)N(CC(=O)NCc2ccco2)Cc2ccccc2F)cc1	85	107	91	100	98
C=CCn1c(SCC(=O)c2[nH]c(C)c(C(=O)OCC)c2C)nc2scc(-c3ccc(OC)c(OC)c3)c2c1=O	.	.	1.0*	.	0.8*

Screening results (PubChem BioAssay)
